Compound activity from PubChem BioAssay.
Yeast superoxide: reduction of superoxide in aged yeast, primary screen, HTS. S. cerevisiae aged cells, superoxide DHE fluorescence; hits give low values. superoxide response (% of plate mean), % at 10 µM. hit rate 0.18% among 330,000;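 active means superoxide response under a set limit, about three screen SD below normal, cut at about 65% in these data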;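 further: yeast aged for seven days with compound at 30 °C before DHE staining; 100% = average MFI of all compound-treated wells on the plate with controls excluded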
LANA-H2A inh: blockers of LANA interaction with H2A/H2B – biochemical, FP readout, HTS, primary screen; cell-free LANA-H2A/H2B peptide, fluorescence polarization; hit rate 0.6% among 320,000; Protein LANA1 (Human herpesvirus 8 type P (isolate GK18)), Q9QR71; inhibition, % (no concentration beside the values); in the data active means inhibition mostly above about 10%, no sharp cut-off; inactive means mostly below about 6.7%
procasp3 activ: activators of human procaspase-3 D3A mutant, primary screen, biochemical, absorbance, PC-3 D3A mutant, single concentration. recombinant procaspase-3 D3A, Ac-DEVD-pNA absorbance 405 nm. AID 463141, 2010. activation, % at 8.5 µM. hit rate 0.11% among 330,000;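 active means activation above the mean of all tested compounds plus 3 SD, cut at about 21% in these data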;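 further: 0% = DMSO alone and 100% = DMSO wells spiked with extra 5 µM PC-3 D3A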
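Assay system – Procaspase-3 D3A mutant · Benchmarks – DMSO low control, extra-enzyme high control · Technique – 405 nm absorbance of p-nitroaniline, reads at 0 and 120 min · Doses – 8.5 µM nominal · Measure – % activation between DMSO and enzyme-spiked controls · Also added – Ac-DEVD-pNA chromogenic peptide substrate · Schedule – 1 h compound preincubation, 2 h substrate hydrolysis at 25 °C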
ARFGAP1 inh: inhibitors of rat ARFGAP1 GAP activity, primary screen, biochemical, fluorescence polarization, GDP tracer | ADP-ribosylation factor GTPase-activating protein 1 (Rattus norvegicus), Q62848 | inhibition, % at 16.5 µM | hit rate 0.26% among 360,000 | Arfgap1-stimulated ARF1 GTP hydrolysis, GDP FP detection;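 active means inhibition above a per-plate limit, mean inhibition of low control wells plus 3 SD, cut at about 25% in these data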;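 further: 0% = DMSO wells with enzyme and 100% = wells lacking Arfgap1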
Target sequence (Q62848 1-136 limits assumed): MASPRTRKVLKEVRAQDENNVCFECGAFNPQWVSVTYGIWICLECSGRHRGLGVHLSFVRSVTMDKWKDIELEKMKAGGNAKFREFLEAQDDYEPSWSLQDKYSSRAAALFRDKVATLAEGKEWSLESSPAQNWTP
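system = rat Arfgap1 catalytic domain, aa 1-136 | technique = FP, GDP Alexa 633 tracer displaced from anti-GDP antibody, 620/688 nm | compound = one concentration, 16.5 µM, DMSO 1.26% | medium = HEPES-based buffer, pH 7.5 | timing = compound-enzyme preincubation 20 min, reaction 120 min, detection 60 min, 25 °C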
ASAP1 GAP inh: inhibitors of human ASAP1 ArfGAP activity, primary screen, biochemical, fluorescence polarization. Arf-GAP with SH3 domain, ANK repeat and PH domain-containing protein 1 (Homo sapiens), …. ASAP1-stimulated ARF1 GTP hydrolysis, GDP FP detection. inhibition, % at 16.5 µM. hit rate 0.19% among 360,000. AID 624377, 2012; in the data active means inhibition above about 25%;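 further: 0% = vehicle with enzyme and substrate and 100% = no enzyme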
procasp7 counter: procaspase-7 activators, primary screen, counter-screen for procaspase-3 activator project, biochemical, absorbance, HTS, human. Caspase-7 (Homo sapiens), P55210. recombinant procaspase-7, Ac-DEVD-pNA absorbance 405 nm; D23A/D198A/D206A triple mutant, cannot self-cleave; scale: DMSO 0, 5 µM enzyme 100. activation, % at 8.5 µM. hit rate 0.093% among 330,000. AID 463210, 2010;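 active means percent activation above the screen-wide mean plus 3 SD, cut at about 25% in these data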
Target sequence (P55210 whole entry D23A/D198A/D206A): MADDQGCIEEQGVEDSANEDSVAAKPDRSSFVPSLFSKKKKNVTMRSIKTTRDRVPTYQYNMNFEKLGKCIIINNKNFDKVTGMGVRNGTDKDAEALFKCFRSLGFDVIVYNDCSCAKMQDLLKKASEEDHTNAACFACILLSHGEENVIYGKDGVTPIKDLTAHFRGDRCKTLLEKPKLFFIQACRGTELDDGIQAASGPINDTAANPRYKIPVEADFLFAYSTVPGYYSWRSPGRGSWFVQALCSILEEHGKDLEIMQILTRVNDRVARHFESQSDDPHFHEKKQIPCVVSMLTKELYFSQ
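Test system: Procaspase-7 triple mutant (PC-7 D3A). Also added: Ac-DEVD-pNA substrate, 400 µM as added. Schedule: 1 h enzyme–compound preincubation and 2 h substrate reaction, both 25 °C. Signal: p-Nitroaniline absorbance at 405 nm, read at 0 and 120 min. Control set: low DMSO alone, high DMSO plus 5 µM PC-7.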
The depositor's hits bear a star; . = no result given; + = active, no number; ! = a repeat was not active. Most compounds without a hit are left out; they make up all but 1.2% or so of the library.

SMILES	Yeast superoxide	LANA-H2A inh	procasp3 activ	ARFGAP1 inh	ASAP1 GAP inh	procasp7 counter
Cc1ccc(CCN2CC(C(=O)N3CCN(c4ccc(F)cc4)CC3)CC2=O)cc1 (stereo not drawn)	113	22*	-2	1	-2	-2
CCOc1ccc(NC(=S)NC(=O)/C=C/c2ccc(C)cc2)c([N+](=O)[O-])c1	98	-3	1	8	-10	3
N#C/C(=C\c1cn(CCOc2ccccc2)c2ccccc12)C(=O)NCc1cccs1	109	6	-11	9	3	-5
CN(/N=C/c1ccc(O)cc1O)c1nc(-c2ccccc2)cc(-c2ccccc2)n1	109	2	-11	18	3	0
O=C(Cc1cccs1)NNC(=S)NC(=O)c1ccccc1	125	-3	-1	-3	-9	2
COC(=O)C1=C(C)N(Cc2ccccc2C(F)(F)F)C(=NCc2ccc(C(F)(F)F)cc2)NC1c1ccc(C(F)(F)F)cc1 (stereo not drawn)	.	.	.	13	17	.
O=C(/C=C(\Nc1ccc(Br)c(F)c1)c1ccccc1)c1ccccc1	.	.	.	-13	5	.
CCCCC(C(=O)OCC)C(N)Cc1ccc(F)cc1 (stereo not drawn)	95	20*	-1	-2	-5	-3
O=C(Nc1nc(-c2ccc(S(=O)(=O)N3CCCC3)cc2)cs1)c1ccco1	111	-2	6	10	9	-3
CC(C(=O)Nc1ccc(S(=O)(=O)N2CCCCC2)cc1)N1CCN(c2ccccn2)CC1 (stereo not drawn)	100	138*	4	.	.	1
Cc1cc(F)ccc1C(O)c1ncc(-c2ccc3ccccc3c2)[nH]1 (stereo not drawn)	.	.	.	7	12	.
CCC(C)(C)NC(=O)c1ccc2c(c1)N(CC(=O)OC)C(=O)C(C)(C)O2	103	18*	-2	-1	-6	-1
C[C@@]12C(=O)OC(=O)[C@]1(C)C1CCC2O1	51*	-7	4	3	-12	-8
CCN(CC)c1ccc(SS(=O)(=O)O)cc1	130	35*!	-19	-1	6	-21
O=C(/C=C(\Nc1cccc(F)c1)c1ccccc1)c1ccccc1	.	.	.	-2	-5	.
Cc1ccc(CN2C(=O)/C(=C\c3ccc(C(=O)NCc4cccnc4)cc3)Oc3ccccc32)cc1	92	1	27*	12	8	25
Cc1cc2oc3ccc(NCCCN4CCOCC4)cc3c(=O)c2cc1C	105	0	1	5	-16	-1
CC(=O)c1sc(Nc2ccccn2)nc1C	84	2	-2	26*	6	-18
COc1cccc(/C=C2\SC(=S)N(C(C)C(=O)NC3C=CS(=O)(=O)C3)C2=O)c1 (stereo not drawn)	127	28*	-7	3	-9	-24
O=C(Nc1ccc(Cl)cc1)NC1CCCC1Cc1ccco1 (stereo not drawn)	95	17*	-9	.	.	-7
O=C(c1ccccc1)c1ccc(O)cc1O	113	45*	-5	7	2	-6
O=C(c1ccsc1)N1CCCC(N2CCN(c3cccc(C(F)(F)F)c3)CC2)C1 (stereo not drawn)	99	0	-2	2	8	1
Cc1c(C(C)NC(=O)c2cc(COc3cccc4cnccc34)on2)cnn1C (stereo not drawn)	98	25*	9	-10	11	-7
CCN(CC)c1ccc2cc(S(=O)(=O)c3ccc(Cl)cc3)c(=O)oc2c1	114	39*	-25	-1	-3	-34
CC(C)c1cc(C(=O)Nc2cc(Br)ccc2O)no1	81	-1	2	19	-2	-3
SMILES	Yeast superoxide	LANA-H2A inh	procasp3 activ	ARFGAP1 inh	ASAP1 GAP inh	procasp7 counter
O=C(C1=COCCO1)N1CCN(c2nc3ccc([N+](=O)[O-])cc3s2)CC1	99	7	-14	10	28*	8
NC(=O)CSc1nnc(-c2ccc(O)cc2)n1Cc1ccco1	88	-1	7	9	-15	-3
COc1ccc(Cl)cc1NCC(=O)Nc1ccc(OC)c(S(=O)(=O)N2CCCCC2)c1	107	4	10	-9	0	5
O=C(N[C@H](Cc1ccccc1)C(=O)N1CCN(CC(=O)N2CCCC2)CC1)[C@H]1O[C@@H](n2ccc(=O)[nH]c2=O)[C@H](O)[C@@H]1O	.	.	.	2	-2	.
CCOC(=O)/C=C(\C)Sc1cc(O)c2ccccc2c1O	.	.	.	21	29*	.
COc1ccc(/C=C2\SC(=S)N(CC(=O)N(C)C3CCS(=O)(=O)C3)C2=O)cc1 (stereo not drawn)	86	14*	-7	2	10	-8
CC(C)=CCc1c(-c2ccc(O)cc2O)oc2c3c(cc(O)c2c1=O)OC(C)(C)C=C3	84	23*	8	.	.	6
CCc1oc2ccccc2c1C(=O)c1cc(Br)c(O)c(Br)c1	112	22*!	-4	-16	0	-2
Cc1cc(C)nc(Nc2n[nH]c(-c3ccccc3Br)n2)n1	100	18*	2	-2	10	-2
COc1ccc(CC(=O)Nc2ccc(F)c(F)c2F)cc1S(=O)(=O)N1CCOCC1	102	140*	11	-8	-13	6
O=C1CC(=O)C(n2cncn2)C(c2cccc(Cl)c2)C1 (stereo not drawn)	101	16*	-3	2	-25	1
COC(=O)[C@]12C[C@H](CC(=O)NCc3ccc(OC)c(OC)c3)C(=O)N(Cc3ccccc3)C1=C[C@H](C(C)(C)C)O[C@@H]2C	.	.	.	-7	-1	.
Cc1ccc(C2CC(c3cccs3)=NN2C(=O)c2ccco2)o1 (stereo not drawn)	121	20*	-2	-7	20	-2
O=C1c2ccccc2C(=O)c2c(Nc3ccc(CCO)cc3)ccc(O)c21	116	9	-7	-3	0	7
CC(=O)N1CCN(c2nc3ccc([N+](=O)[O-])cc3s2)CC1	92	-2	-13	4	4	-4
O=C(O)[C@H](Cc1ccccc1)NC(=O)N1CCN(c2cccc(C(F)(F)F)c2)CC1	89	-4	1	-10	-5	8
COc1ccc(C(=O)C(=O)c2ccc(OCCO)cc2)cc1	102	3	2	1	6	1
